The array DNA melting data of Ke et al. (doi:10.1101/2024.01.08.574731)

Experiments:
[1] = folding enthalpy; higher = less favourable; fluorescence melt of hairpins on a sequencing array, two-state fit; conditions: sodium 0.088 M
In short: (§1)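 In 50 mM Na-HEPES pH 8.0 containing 25 mM NaCl, hairpins from the library on a sequenced MiSeq flow cell were imaged for Cy3 fluorescence at 2.5 °C steps up to 60 °C, with Cy3 and quencher oligos annealed. After normalisation to pre-quench Cy3 and to control constructs, two-state fits with bootstrapping gave melting temperature and folding enthalpy. Four replicates were combined by inverse-variance weighting, and fitted temperatures were shifted up by 9.35 °C to match UV melts.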

[2] = melting temperature; fluorescence melt of hairpins on a sequencing array, two-state fit, raised by 9.35 °C to match UV melts; conditions: sodium 0.088 M
In short: as §1

| Sequence | folding enthalpy [1] | Tm [2] |
| --- | --- | --- |
| CGATCGGAAACGAGCTCG ((((((....)))..))) | -11.5 kcal/mol | 29.8 °C |
| CGATCGGAAACGATGTCG ((((((....)))..))) | -13.6 kcal/mol | 39.5 °C |
| CGATGCCGGAAACGGTCG (((..(((....)))))) | -10 kcal/mol | 32.7 °C |
| CGATTCGGAAACGAGTCG (((.(((....))).))) | -43.6 kcal/mol | 50.8 °C |
| CGCAACGGAAACGTCGCG (((.(((....))).))) | -42.6 kcal/mol | 52.1 °C |
| CGCAACGGAAACGTGCG (((.(((....)))))) | -31.8 kcal/mol | 56.5 °C |
| CGCAAGCGGAAACGCGCG (((..(((....)))))) | -22 kcal/mol | 56.9 °C |
| CGCAATCGGAAACGAGCG (((..(((....)))))) | -25.4 kcal/mol | 42.4 °C |
| CGCACACGGAAACGTGCG (((..(((....)))))) | -22 kcal/mol | 52.9 °C |
| CGCACGGAAACGTTGGCG ((((((....)))..))) | -37.8 kcal/mol | 45.4 °C |
| CGCCAACGGAAACGTGCG (((..(((....)))))) | -26 kcal/mol | 45.5 °C |
| CGCCAGCGGAAACGCGCG (((..(((....)))))) | -23.4 kcal/mol | 50.6 °C |
| CGCCCCGGAAACGGAGCG (((.(((....))).))) | -39.3 kcal/mol | 56.5 °C |
| CGCCCCGGAAACGGTGCG (((.(((....))).))) | -49.4 kcal/mol | 53.9 °C |
| CGCCCGCGGAAACGCGCG (((..(((....)))))) | -8.68 kcal/mol | 42.4 °C |
| CGCCGCCGGAAACGGGCG (((..(((....)))))) | -16.5 kcal/mol | 51.9 °C |
| CGCCGCGGAAACGCTGCG (((.(((....))).))) | -37.6 kcal/mol | 57.6 °C |
| CGCCTCGGAAACGACGCG (((.(((....))).))) | -33.9 kcal/mol | 45.7 °C |
| CGCCTCGGAAACGATGCG (((.(((....))).))) | -48 kcal/mol | 49.9 °C |
| CGCCTTCGGAAACGAGCG (((..(((....)))))) | -13.6 kcal/mol | 36.3 °C |
| CGCGACGGAAACGTGCG (((.(((....)))))) | -28.3 kcal/mol | 55.3 °C |
| CGCGCGGAAACGCAAGCG ((((((....)))..))) | -34 kcal/mol | 56.8 °C |
| CGCGCGGAAACGCACGCG ((((((....)))..))) | -22.1 kcal/mol | 57.1 °C |

| Sequence | folding enthalpy [1] | Tm [2] |
| --- | --- | --- |
| CGCGGAAAAGTCCGCG ((((((....)))))) | -38.4 kcal/mol | 60.9 °C |
| CGCGGAAAATCCGCG ((((((...)))))) | -42.4 kcal/mol | 62.3 °C |
| CGCGGAAAATTCCGCG ((((((....)))))) | -32 kcal/mol | 68.3 °C |
| CGCGGAAAGATCCGCG ((((((....)))))) | -33.8 kcal/mol | 64.2 °C |
| CGCGGAACATCCGCG ((((((...)))))) | -27.5 kcal/mol | 69 °C |
| CGCGGAAGATCCGCG ((((((...)))))) | -26.5 kcal/mol | 69.1 °C |
| CGCGGACAATCCGCG ((((((...)))))) | -26.4 kcal/mol | 67.7 °C |
| CGCGGACGATTCCGCG ((((((....)))))) | -29.1 kcal/mol | 69 °C |
| CGCGGACGGATCCGCG ((((((....)))))) | -28.8 kcal/mol | 68.7 °C |
| CGCGGAGCTGTCCGCG ((((((....)))))) | -20.9 kcal/mol | 67.1 °C |
| CGCGGAGCTTTCCGCG ((((((....)))))) | -20.8 kcal/mol | 68.2 °C |
| CGCGGATCTCTCCGCG ((((((....)))))) | -51 kcal/mol | 66.8 °C |
| CGCGGATGACTCCGCG ((((((....)))))) | -43.1 kcal/mol | 66.7 °C |
| CGCGGCCGGAAACGGGCG (((..(((....)))))) | -12.1 kcal/mol | 65.6 °C |
| CGCGTCGGAAACGAGCG (((.(((....)))))) | -31.7 kcal/mol | 54.9 °C |
| CGCTACGGAAACGTCGCG (((.(((....))).))) | -39.3 kcal/mol | 51.9 °C |
| CGCTATCGGAAACGAGCG (((..(((....)))))) | -27.1 kcal/mol | 41.8 °C |
| CGCTCCGGAAACGGGCG (((.(((....)))))) | -32.5 kcal/mol | 54.1 °C |
| CGCTCGCGGAAACGCGCG (((..(((....)))))) | -7.4 kcal/mol | 61.2 °C |
| CGCTCGGAAACGAATGCG ((((((....)))..))) | -23.3 kcal/mol | 45 °C |
| CGCTCGGAAACGACGCG ((((((....))).))) | -34.6 kcal/mol | 51.1 °C |
| CGCTCGGAAACGAGAGCG ((((((....)))..))) | -25.7 kcal/mol | 52.2 °C |
| CGCTTCCGGAAACGGGCG (((..(((....)))))) | -23.4 kcal/mol | 40 °C |

| Sequence | folding enthalpy [1] | Tm [2] |
| --- | --- | --- |
| CGCTTCGGAAACGAGCG (((.(((....)))))) | -27.1 kcal/mol | 49.3 °C |
| CGGACACGGAAACGTCCG (((..(((....)))))) | -26 kcal/mol | 47.6 °C |
| CGGACGGAAACGTACCCG ((((((....)))..))) | -14.4 kcal/mol | 34.5 °C |
| CGGACGGAAACGTATCCG ((((((....)))..))) | -17.5 kcal/mol | 36.7 °C |
| CGGACGGAAACGTCGCCG ((((((....)))..))) | -12.1 kcal/mol | 34.5 °C |
| CGGACGGAAACGTGACCG ((((((....)))..))) | -25 kcal/mol | 38.3 °C |
| CGGACGGAAACGTTCCCG ((((((....)))..))) | -15.8 kcal/mol | 37.2 °C |
| CGGACGGAAACGTTCCG ((((((....))).))) | -27.5 kcal/mol | 51.2 °C |
| CGGACTCGGAAACGACCG (((..(((....)))))) | -17.5 kcal/mol | 32.9 °C |
| CGGAGACGGAAACGTCCG (((..(((....)))))) | -17.6 kcal/mol | 47.1 °C |
| CGGAGCGGAAACGCCCG (((.(((....)))))) | -30.6 kcal/mol | 55.6 °C |
| CGGAGGAAACTCCG (((((....))))) | -20.5 kcal/mol | 57.1 °C |
| CGGATTCGGAAACGACCG (((..(((....)))))) | -17.8 kcal/mol | 35.7 °C |
| CGGCACGGAAACGTCCCG (((.(((....))).))) | -26 kcal/mol | 42 °C |
| CGGCACGGAAACGTTCCG (((.(((....))).))) | -24.5 kcal/mol | 47.9 °C |
| CGGCAGAAATGCCG (((((....))))) | -31.3 kcal/mol | 64.9 °C |
| CGGCAGCGGAAACGCCCG (((..(((....)))))) | -21.7 kcal/mol | 47 °C |
| CGGCCCGGAAACGGCCCG (((.(((....))).))) | -17.9 kcal/mol | 51.8 °C |
| CGGCCGGAAACGGCTCCG ((((((....)))..))) | -8.35 kcal/mol | 33.7 °C |
| CGGCCGGAAACGGGACCG ((((((....)))..))) | -25.5 kcal/mol | 47.8 °C |
| CGGCCGGAAACGGGGCCG ((((((....)))..))) | -39.4 kcal/mol | 59.1 °C |
| CGGCTCCGGAAACGGCCG (((..(((....)))))) | -27.1 kcal/mol | 50.3 °C |
| CGGCTCGGAAACGAACCG (((.(((....))).))) | -44.5 kcal/mol | 51 °C |

| Sequence | folding enthalpy [1] | Tm [2] |
| --- | --- | --- |
| CGGGAGAAATCCCG (((((....))))) | -25.9 kcal/mol | 57.1 °C |
| CGGGCTCGGAAACGACCG (((..(((....)))))) | -22.6 kcal/mol | 40.6 °C |
| CGGGGTCGGAAACGACCG (((..(((....)))))) | -7.49 kcal/mol | 51.9 °C |
| CGGGTGCGGAAACGCCCG (((..(((....)))))) | -23.4 kcal/mol | 55.7 °C |
| CGGTACCGGAAACGGCCG (((..(((....)))))) | -20.8 kcal/mol | 40.9 °C |
| CGGTAGAAATACCG (((((....))))) | -28.2 kcal/mol | 48.6 °C |
| CGGTCCGGAAACGGCCCG (((.(((....))).))) | -29.4 kcal/mol | 55.1 °C |
| CGGTCGGAAACGAACCCG ((((((....)))..))) | -19.3 kcal/mol | 38.2 °C |
| CGGTCGGAAACGACACCG ((((((....)))..))) | -11 kcal/mol | 38 °C |
| CGGTCGGAAACGACCCCG ((((((....)))..))) | -9.36 kcal/mol | 37.3 °C |
| CGGTCGGAAACGAGCCG ((((((....))).))) | -21.6 kcal/mol | 51.2 °C |
| CGGTCGGAAACGAGTCCG ((((((....)))..))) | -20.6 kcal/mol | 39.4 °C |
| CGGTGGCGGAAACGCCCG (((..(((....)))))) | -11.5 kcal/mol | 47 °C |
| CGGTGTCGGAAACGACCG (((..(((....)))))) | -11.9 kcal/mol | 47.5 °C |
| CGGTTACGGAAACGTCCG (((..(((....)))))) | -23.3 kcal/mol | 36.1 °C |
| CGGTTCCGGAAACGGCCG (((..(((....)))))) | -21 kcal/mol | 43.3 °C |
| CGTACACGGAAACGTACG (((..(((....)))))) | -25.7 kcal/mol | 40.8 °C |
| CGTACCGGAAACGGACG (((.(((....)))))) | -21.2 kcal/mol | 45.7 °C |
| CGTACCGGAAACGGCACG (((.(((....))).))) | -39.9 kcal/mol | 50.2 °C |
| CGTACGGAAACGTAGACG ((((((....)))..))) | -17 kcal/mol | 36.6 °C |
| CGTACGGAAACGTCGACG ((((((....)))..))) | -12.9 kcal/mol | 37.5 °C |
| CGTACGGAAACGTGAACG ((((((....)))..))) | -15.1 kcal/mol | 37.4 °C |
| CGTACGGAAACGTTACG ((((((....))).))) | -30.6 kcal/mol | 46.1 °C |
